Experimental data: ChEMBL document CHEMBL1154414, “In vitro and in vivo activities of T-705 against arenavirus and bunyavirus infections” (Antimicrob Agents Chemother, 2007)
Calls of active or inactive are those of the source. No cut-off for these calls is given here.

Experiments:
Punta Toro virus [1] = experiment: Antiviral activity against Punta Toro virus Adames infected Syrian golden hamster assessed as mean viral titer per 0.1 g of liver at 30 mg/kg, […] measured on day 4 of viral infection; assay type: functional; details: route oral
Punta Toro virus [2] = experiment: Antiviral activity against Punta Toro virus Adames infected Syrian golden hamster assessed as animals with detectable virus level in liver at 30 mg/kg, […] measured on day 4 of viral infection; assay type: functional; details: route oral
Punta Toro virus [3] = experiment: Antiviral activity against 5000 PFU Punta Toro virus Adames infected C57BL/6 mouse assessed as mean day of death at 30 mg/kg, po twice daily for 5 days administered 24 hrs post viral challenge; assay type: functional
How it was run: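 PTV was inoculated subcutaneously into mice in groups of 15 (25–30 placebo). Dosing was by oral gavage twice daily for 5–7 days, with T-705 suspended in 0.4% CMC and ribavirin in saline. Remaining animals were observed 21–28 days for survival and day of death. Test doses had first been checked for tolerance in uninfected animals.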

Punta Toro virus [4] = experiment: Antiviral activity against 50 PFU Punta Toro virus Adames infected C57BL/6 mouse assessed as survival at 30 mg/kg, po twice daily for 5 days administered 24 hrs post viral challenge; assay type: functional, organism-based; set-up: dose 30 mg/kg
How it was run: (§1)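 Groups of 15 mice (25–30 placebo) were inoculated subcutaneously with PTV. Drug in 0.4% carboxymethylcellulose was given by oral gavage twice daily.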

Punta Toro virus [5] = experiment: Antiviral activity against 50 PFU Punta Toro virus Adames infected C57BL/6 mouse assessed as mean viral titer per 0.1 g of liver at 30 mg/kg, po twice daily administered 24 hrs post viral challenge measured on day 3 of viral infection; assay type: functional
How it was run: (§2)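 Mice were infected subcutaneously with PTV and dosed by oral gavage twice daily with drug in 0.4% CMC. Five per group (10 placebo) were sacrificed on day 3 or 4. Serially diluted liver homogenate or serum went into triplicate LLC-MK2 wells, and CPE 50% endpoints were read at 6–8 days. The range was 2.8–9.5 log10 CCID50/0.1 g or 0.1 ml, with undetectable samples set to 2.8 and saturated samples to 9.5.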

Punta Toro virus [6] = experiment: Antiviral activity against 50 PFU Punta Toro virus Adames infected C57BL/6 mouse assessed as mean viral titer per 0.1 mL of serum at 30 mg/kg, po twice daily administered 24 hrs post viral challenge measured on day 3 of viral infection; assay type: functional; how it was run: as §2
Punta Toro virus [7] = experiment: Antiviral activity against 50 PFU Punta Toro virus Adames infected C57BL/6 mouse assessed as animals with detectable virus level in serum at 30 mg/kg, po twice daily administered 24 hrs post viral challenge measured on day 3 of viral infection; assay type: functional
How it was run: (§3)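 T-705 was suspended in 0.4% carboxymethylcellulose and given by oral gavage twice daily. Mice were infected subcutaneously with PTV. Five mice per group (10 placebo) were sacrificed on day 3 or 4. Liver homogenate or serum was serially diluted onto triplicate LLC-MK2 monolayers, and CPE was read at 6–8 days. The detection limit was 2.8 log10 CCID50 per 0.1 g liver or 0.1 ml serum.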

Punta Toro virus [8] = experiment: Antiviral activity against 50 PFU Punta Toro virus Adames infected C57BL/6 mouse assessed as mean serum ALT levels at 30 mg/kg, po twice daily administered 24 hrs post viral challenge measured on day 3 of viral infection; assay type: functional
How it was run: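 Subcutaneous PTV infection was followed by oral gavage twice daily with drug suspended in 0.4% CMC. Serum was collected from 5 sacrificed mice per group (10 placebo) on day 3 or 4. ALT activity was measured by kinetic assay, and sham-infected mice set the baselines.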

Rift Valley fever virus = experiment: Antiviral activity against Rift Valley fever virus MP-12 assessed as inhibition of virus-induced visual cytopathic effect after 3 to 5 days; assay type: functional, organism-based
How it was run: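 Virus in medium with 2% FBS was used at the CCID50 that gave maximal CPE. Half-log drug dilutions (DMSO stock, ≤1% DMSO at the top concentration) were added at infection. EC50 was derived by regression analysis.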

Pichinde virus [9] = experiment: Antiviral activity against Pichinde virus An 4763 infected Syrian golden hamster assessed as animals with detectable virus level in serum at 20 mg/kg, po twice daily for 7 days administered 24 hrs post viral-challenge measured on day 7 of viral infection; assay type: functional
How it was run: (§4)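 Hamsters (groups of 15, placebo 25-30) were dosed orally by gavage twice daily (drug suspended in 0.4% CMC) after bilateral intraperitoneal challenge with 65 PFU. Five per group were killed on day 7. Liver homogenate or serum was serially diluted onto triplicate B-SC-1 wells, CPE was read at 6-8 days, and the 50% endpoint was taken. Range was 2.8-9.5 log10 CCID50/0.1 g or 0.1 ml, with undetectable assigned <2.8.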

Pichinde virus [10] = experiment: Antiviral activity against Pichinde virus An 4763 infected Syrian golden hamster assessed as mean serum ALT levels at 20 mg/kg, po twice daily for 7 days administered 24 hrs post viral-challenge measured on day 7 of viral infection; assay type: functional
How it was run: (§5)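 Hamsters were challenged intraperitoneally (bilateral, 65 PFU) and given twice-daily oral gavage doses (0.4% CMC vehicle). Five per group were sacrificed on day 7 and serum was collected. Serum ALT activity was measured by kinetic assay. Three sham-infected animals set the baselines.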

Pichinde virus [11] = experiment: Antiviral activity against Pichinde virus An 4763 infected Syrian golden hamster assessed as survival at 50 mg/kg, po twice daily for 7 days administered 72 hrs post viral-challenge; assay type: functional
How it was run: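 Groups of 15 hamsters (placebo 25-30) were challenged intraperitoneally (bilateral, 65 PFU) and dosed twice daily by oral gavage in 0.4% CMC for 5 to 7 days.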

Pichinde virus [12] = experiment: Antiviral activity against Pichinde virus An 4763 infected Syrian golden hamster assessed as animals with detectable virus level in liver at 20 mg/kg, po twice daily for 7 days administered 72 hrs post viral-challenge measured on day 7 of viral infection; assay type: functional; how it was run: as §4
Pichinde virus [13] = experiment: Antiviral activity against Pichinde virus An 4763 infected Syrian golden hamster assessed as mean viral titer per 0.1 mL of serum at 20 mg/kg, po twice daily for 7 days administered 72 hrs post viral-challenge measured on day 7 of viral infection; assay type: functional; how it was run: as §4
Pichinde virus [14] = experiment: Antiviral activity against Pichinde virus An 4763 infected Syrian golden hamster assessed as mean serum ALT levels at 20 mg/kg, po twice daily for 7 days administered 72 hrs post viral-challenge measured on day 7 of viral infection; assay type: functional; how it was run: as §5
Punta Toro virus [15] = experiment: Antiviral activity against 500 PFU Punta Toro virus Adames infected C57BL/6 mouse assessed as mean day of death at 30 mg/kg, po twice daily for 5 days administered 24 hrs post viral challenge; assay type: functional; how it was run: as §1
Punta Toro virus [16] = experiment: Antiviral activity against 500 PFU Punta Toro virus Adames infected C57BL/6 mouse assessed as animals with detectable virus level in serum at 30 mg/kg, po twice daily administered 24 hrs post viral challenge measured on day 3 of viral infection; assay type: functional; how it was run: as §3
Punta Toro virus [17] = experiment: Antiviral activity against 500 PFU Punta Toro virus Adames infected C57BL/6 mouse assessed as animals with detectable virus level in serum at 10 mg/kg, po twice daily administered 24 hrs post viral challenge measured on day 3 of viral infection; assay type: functional; how it was run: as §3
Punta Toro virus [18] = experiment: Antiviral activity against Punta Toro virus Adames infected Syrian golden hamster assessed as animals with detectable virus level in serum at 30 mg/kg, […] measured on day 4 of viral infection; assay type: functional; details: route oral
Punta Toro virus [19] = experiment: Antiviral activity against Punta Toro virus Adames infected Syrian golden hamster assessed as mean serum ALT levels at 30 mg/kg, po twice daily administered 4 hrs before viral challenge measured on day 4 of viral infection; assay type: functional
How it was run: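 Hamsters were challenged subcutaneously with 50 PFU and dosed twice daily by oral gavage in 0.4% CMC. Five per group were sacrificed on day 3 or 4. Livers were scored 0-4 for icterus, and serum ALT was measured by kinetic assay against three sham-infected baseline animals.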

Row | Structure (SMILES) | log10CCID50 (Punta Toro virus [1]) | Activity (Punta Toro virus [2]) | Activity (Punta Toro virus [3]) | Activity (Punta Toro virus [4]) | log10CCID50 (Punta Toro virus [5]) | log10CCID50 (Punta Toro virus [6]) | Activity (Punta Toro virus [7]) | Activity (Punta Toro virus [8]) | EC50 (Rift Valley fever virus) | Activity (Pichinde virus [9]) | Activity (Pichinde virus [10]) | Efficacy (Pichinde virus [11]) | Activity (Pichinde virus [12]) | log10CCID50 (Pichinde virus [13]) | Activity (Pichinde virus [14]) | Activity (Punta Toro virus [15]) | Activity (Punta Toro virus [16]) | Activity (Punta Toro virus [17]) | Activity (Punta Toro virus [18]) | Activity (Punta Toro virus [19])
1 | NC(=O)c1nc(F)cnc1O [FAVIPIRAVIR] | <3.5 | 40% | 5 days | Active | <2.8 | <4.4 | 80% | 199 IU/L | 32 µM | 100% | 1583 IU/L | 60% | 100% | >8.6 | 1890 IU/L | 5 days | 80% | 100% | 40% | 25 IU/L
2 | NC(=O)c1ncn([C@@H]2O[C@H](CO)[C@@H](O)[C@H]2O)n1 [RIBAVIRIN] | <2.8 | 0% | 5 days | Active | <2.8 | 6.1 | 100% | 131 IU/L | 53 µM | 80% | 24 IU/L | 60% | 100% | 6.8 | 67 IU/L | 5.3 days | 80% | 100% | 0% | 13 IU/L
